Non-standard residues stand in square brackets, D forms with d. Residues, ends and D or L forms follow the SMILES beside them. *: point of attachment. Asu = N[C@@H](CCCCCC(=O)O)C(=O)O; Aib = CC(C)(N)C(=O)O; NHOH = ON* A value given as a limit tells only on which side of the number the result lay.

In assay [1] the target is Histone deacetylase 1 (Rattus norvegicus, UniProt Q4QQW4). In words: Inhibition of HDAC1 in rat liver extract.
A short description of assay [2]: Inhibition of HDAC6 in rat liver extract.
Assay [3] deals with Histone deacetylase 1 (Homo sapiens, UniProt Q13547). The assay is described as follows: Inhibition of FLAG-tagged HDAC1 expressed in human 293T cells. It counts as cell-based. The method, boiled down: (§1)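 FLAG-HDAC1 or FLAG-HDAC6 was immunoprecipitated with M2 agarose from lysates of overexpressing 293T cells, washed in enzyme buffer and diluted 1:10. Bead suspension, inhibitor and unselective fluorogenic substrate ZMAL were incubated at 37 C for 180 min. The reaction was stopped with TSA/borate pH 9.5/NDA and read at ex 330/em 390 nm. IC50 came from a dilution series against 0% and 100% (TSA) inhibition standards. Selectivity is the ratio of HDAC1 to HDAC6 IC50.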

Assay [4] concerns the target T1, Protein deacetylase HDAC6 (Homo sapiens, UniProt Q9UBN7).
T1 sequence (Q9UBN7 whole entry): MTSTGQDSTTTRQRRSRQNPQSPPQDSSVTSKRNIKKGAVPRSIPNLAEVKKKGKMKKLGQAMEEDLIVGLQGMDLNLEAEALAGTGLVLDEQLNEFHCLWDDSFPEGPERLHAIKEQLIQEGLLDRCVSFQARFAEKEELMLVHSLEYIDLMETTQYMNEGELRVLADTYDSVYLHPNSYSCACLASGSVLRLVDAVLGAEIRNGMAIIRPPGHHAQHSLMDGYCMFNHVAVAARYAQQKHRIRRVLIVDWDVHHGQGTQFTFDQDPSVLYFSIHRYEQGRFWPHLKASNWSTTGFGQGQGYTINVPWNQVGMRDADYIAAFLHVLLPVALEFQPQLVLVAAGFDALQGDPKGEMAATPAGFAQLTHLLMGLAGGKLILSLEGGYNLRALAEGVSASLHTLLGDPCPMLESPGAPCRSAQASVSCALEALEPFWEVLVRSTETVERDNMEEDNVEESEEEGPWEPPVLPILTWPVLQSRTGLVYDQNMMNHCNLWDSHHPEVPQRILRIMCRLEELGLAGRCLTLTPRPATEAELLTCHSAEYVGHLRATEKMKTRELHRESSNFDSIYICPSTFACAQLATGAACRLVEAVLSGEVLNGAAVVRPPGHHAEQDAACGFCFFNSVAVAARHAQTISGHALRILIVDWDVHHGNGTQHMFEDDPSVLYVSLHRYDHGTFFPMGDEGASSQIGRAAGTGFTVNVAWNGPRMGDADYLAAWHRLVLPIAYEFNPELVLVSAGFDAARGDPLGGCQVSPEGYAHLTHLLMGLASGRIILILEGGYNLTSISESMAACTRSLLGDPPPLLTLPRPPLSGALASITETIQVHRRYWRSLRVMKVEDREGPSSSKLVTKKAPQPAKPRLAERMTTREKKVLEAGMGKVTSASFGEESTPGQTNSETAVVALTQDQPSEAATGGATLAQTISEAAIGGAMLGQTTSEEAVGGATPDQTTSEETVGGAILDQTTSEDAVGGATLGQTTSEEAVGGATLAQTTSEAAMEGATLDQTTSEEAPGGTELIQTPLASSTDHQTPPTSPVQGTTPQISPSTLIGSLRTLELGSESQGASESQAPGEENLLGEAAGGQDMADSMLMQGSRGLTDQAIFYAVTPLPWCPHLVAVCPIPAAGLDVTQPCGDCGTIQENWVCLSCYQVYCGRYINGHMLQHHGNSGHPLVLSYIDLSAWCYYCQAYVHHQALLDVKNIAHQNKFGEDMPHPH
The assay is described as follows: Inhibition of FLAG-tagged HDAC6 expressed in human 293T cells. It counts as cell-based.

The species entered for assay [5] is Rattus norvegicus. The assay is described as follows: Selectivity for rat liver HDAC6 over rat liver HDAC1.
The species entered for assay [6] is Homo sapiens. The assay is described as follows: Selectivity for human FLAG-tagged HDAC6 over human FLAG-tagged HDAC1. The method, boiled down:
as §1

Assay [7] deals with MCF7. The assay is described as follows: Cytotoxicity against human MCF7 cells after 48 hrs by One aqueous proliferation assay. It is filed as functional, cell-based. The following applies: MCF7, 48 h. The method in brief:
(§2)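 Cells seeded at 5000 per well, with compound or DMSO vehicle added 24 h after seeding. Incubated 48 h at 37 C, three replicates per concentration. Growth was read by MTS absorbance at 490 nm. GI50 is the concentration reducing cell number by 50% versus control.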

Assay [8] relates to SQ20B. The assay is described as follows: Cytotoxicity against human SQ20B cells after 48 hrs by One aqueous proliferation assay. It counts as functional, cell-based. The method in brief:
as §2

The test system of assay [9] is HeLa. The assay is described as follows: Cytotoxicity against human HeLa cells after 48 hrs by One aqueous proliferation assay. It is filed as functional, cell-based. The method in brief:
as §2

Assay [10] concerns Jurkat. In words: Cytotoxicity against human Jurkat cells after 48 hrs by One aqueous proliferation assay. It counts as functional, cell-based. The method in brief: as §2
The test system of assay [11] is MCF-10A. In words: Cytotoxicity against human MCF10A cells after 48 hrs by One aqueous proliferation assay. It counts as functional, cell-based. The method, boiled down: as §2
Assay [12] relates to PC-3. In words: Cytotoxicity against human PC3 cells after 48 hrs by One aqueous proliferation assay. It counts as functional, cell-based. The following applies: PC-3, 48 h. The method in brief:
as §2

Sequence of Histone deacetylase 1 (Rattus norvegicus, UniProt Q4QQW4) (Q4QQW4 whole entry): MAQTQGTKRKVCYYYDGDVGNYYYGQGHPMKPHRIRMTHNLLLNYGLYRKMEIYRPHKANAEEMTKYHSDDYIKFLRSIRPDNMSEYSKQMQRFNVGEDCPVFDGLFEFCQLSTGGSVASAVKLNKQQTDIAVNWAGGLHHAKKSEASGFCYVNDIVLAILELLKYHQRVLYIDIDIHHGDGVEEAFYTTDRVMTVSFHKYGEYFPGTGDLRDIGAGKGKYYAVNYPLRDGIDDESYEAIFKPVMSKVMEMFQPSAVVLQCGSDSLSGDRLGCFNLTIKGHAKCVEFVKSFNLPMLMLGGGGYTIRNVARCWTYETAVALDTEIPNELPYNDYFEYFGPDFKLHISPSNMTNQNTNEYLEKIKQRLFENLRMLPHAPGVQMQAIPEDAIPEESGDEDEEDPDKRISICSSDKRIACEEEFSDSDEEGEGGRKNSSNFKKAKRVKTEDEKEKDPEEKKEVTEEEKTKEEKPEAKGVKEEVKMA
Sequence of Histone deacetylase 1 (Homo sapiens, UniProt Q13547) (Q13547 whole entry): as the sequence (Q4QQW4 whole entry) above, with K8R, E399D, D424E, M481L counted along it

On to `COC(=O)[C@H](Cc1ccc(-c2ccccc2)cc1)NC(=O)CCCCCCC(=O)NO`, for which the IC50 in assay [1] is 0.44 µM; in assay [2] it was 0.58 µM; in assay [3] it was 1.22 µM; in assay [4], 1.05 µM; in assay [7] it was 5 µM. Further, the Ratio IC50 in assay [5] amounted to 0.76; in assay [6], 1.16.
With `COC(=O)[C@H](Cc1ccc(-c2ccco2)cc1)NC(=O)CCCCCCC(=O)NO`, the half-inhibitory concentration (IC50) in assay [1] came out at 7.53 µM; in assay [2] it was 6.76 µM; in [3], 2.61 µM; in [4], 4.49 µM; in assay [7] it was 1.5 µM. The Ratio IC50 turned out to be 1.11 in [5] and 0.58 in [6].
As for `COC(=O)[C@H](Cc1ccc(-c2ccsc2)cc1)NC(=O)CCCCCCC(=O)NO`, the 50% inhibitory concentration (IC50) came out at 0.59 µM in assay [1]; 0.5 µM in [2]; 3.34 µM in assay [3]; 4.02 µM in assay [4]; 1.5 µM in assay [7]. Further, the Ratio IC50 in [5] is 1.18; in assay [6] it was 0.83.
Take `COC(=O)[C@H](Cc1ccc(-c2cccs2)cc1)NC(=O)CCCCCCC(=O)NO`: the IC50 in assay [1] is 0.57 µM; in assay [2], 0.58 µM; in assay [3], 5.07 µM; in assay [4], 9.99 µM; in [7], 4 µM; in assay [8], 6 µM. Besides, the IC50 turned out to be 3 µM in [9], 0.4 µM in [10], 8 µM in assay [11] and 1.8 µM in assay [12]. In addition, the Ratio IC50 in assay [5] was found to be 0.98; in assay [6], 0.51.
For `COC(=O)[C@H](Cc1ccc(Br)cc1)NC(=O)CCCCCCCC(=O)NO`, the IC50 is 2.11 µM in [1]; 0.68 µM in [2]; 28.4 µM in [3]; 4.67 µM in [4]; 0.9 µM in assay [7]. In addition, the Ratio IC50 in [5] was 3.1; in [6], 6.09.
In the case of `COC(=O)[C@H](Cc1ccc(-c2ccc(-c3ccccc3)cc2)cc1)NC(=O)CCCCCCCC(=O)NO`, the half-maximal inhibitory concentration (IC50) in assay [1] is 8.76 µM; in assay [2] it was 6.76 µM; in [3], 38.3 µM; in assay [4], 14.7 µM; in [7], 3.8 µM. Further, the Ratio IC50 was determined as 1.3 in assay [5] and 2.6 in assay [6].
Consider `COC(=O)[C@H](Cc1ccc(-c2ccc(-c3ccccc3)cc2)cc1)NC(=O)CCCCCCC(=O)NO`, for which the IC50 worked out at 0.13 µM in assay [1]; 0.78 µM in [2]; 0.96 µM in assay [3]; 0.69 µM in assay [4]; 0.8 µM in assay [7]. For the same compound, the Ratio IC50 in [5] turned out to be 0.17; in [6], 1.39.
Regarding `CN(C)c1ccc(C(=O)NCCCCCCC(=O)NO)cc1`, the IC50 in assay [1] was 0.24 µM; in assay [2] it was 0.08 µM; in assay [3] it was 2.96 µM; in assay [4], 0.75 µM. Also, the Ratio IC50 turned out to be 3 in [5] and 3.95 in [6].
`COC(=O)[C@H](Cc1ccc(-c2ccccc2)cc1)NC(=O)CCCCCCCC(=O)NO`: the IC50 amounted to 1.68 µM in [1]; 6.1 µM in assay [2]; 9.54 µM in [3]; 2.33 µM in [4]; 21 µM in assay [7]; 33 µM in [8]. In addition, the IC50 was found to be 7 µM in assay [9], 2.7 µM in assay [10], 42 µM in [11] and 9.9 µM in assay [12]. The Ratio IC50 in assay [5] was determined as 0.28; in assay [6] it was 4.09.
For the compound `COC(=O)[C@H](Cc1ccc(-c2cccs2)cc1)NC(=O)CCCCCCCC(=O)NO`, the IC50 in assay [1] is 2.55 µM; in [2], 0.84 µM; in assay [3] it was 16.8 µM; in assay [4], 4.09 µM; in [7], 4 µM. In addition, the Ratio IC50 in assay [5] was 3.04; in assay [6], 4.1.
Consider `COC(=O)[C@H](Cc1ccc(-c2ccoc2)cc1)NC(=O)CCCCCCC(=O)NO`, for which the IC50 in assay [1] came to 3.18 µM; in assay [2] it was 2.25 µM; in assay [3], 6.35 µM; in assay [4], 1.13 µM; in [7], 1.5 µM. The Ratio IC50 in assay [5] was determined as 1.41; in assay [6] it was 5.62.
With `COC(=O)[C@H](Cc1ccc(-c2ccoc2)cc1)NC(=O)CCCCCCCC(=O)NO`, the IC50 in assay [1] amounted to 3.03 µM; in assay [2] it was 0.68 µM; in assay [3], 10.3 µM; in assay [4], 1.05 µM; in assay [7], 32 µM; in assay [8] it was 35 µM. Moreover, the IC50 was found to be 21 µM in assay [9], 4 µM in [10], 44 µM in assay [11] and 10 µM in [12]. Besides, the Ratio IC50 was 4.46 in assay [5] and 9.81 in assay [6].
Turning to `COC(=O)[C@H](Cc1ccc(-c2ccco2)cc1)NC(=O)CCCCCCCC(=O)NO`, the IC50 in [1] was 2.44 µM; in [2], 0.47 µM; in assay [3], 9.76 µM; in assay [4] it was 2.33 µM; in assay [7], 18 µM. Further, the Ratio IC50 in assay [5] turned out to be 5.19; in [6], 4.19.
For the compound `COC(=O)[C@H](Cc1ccc(-c2ccsc2)cc1)NC(=O)CCCCCCCC(=O)NO`, the IC50 in assay [1] is 3.01 µM; in assay [2] it was 0.81 µM; in assay [3], 19.2 µM; in [4], 1.77 µM; in assay [7], 17 µM; in assay [8] it was 37 µM. For the same compound, the IC50 in [9] was 10 µM; in assay [10], 2.8 µM; in assay [11], 32 µM; in assay [12], 10 µM. The Ratio IC50 in [5] came out at 3.72; in [6] it was 10.8.
As for `CC1(C)NC(=O)[C@H](CCCCCC(=O)NO)NC(=O)[C@H]2CCCN2C(=O)[C@H](Cc2ccccc2)NC1=O` (cyclo([Aib]F[dP][Asu](NHOH))), the IC50 in [1] was 0.021 µM; in assay [2], 0.23 µM; in assay [3] it was 0.0004 µM; in assay [4], 0.04 µM. In addition, the Ratio IC50 in assay [5] came out at 0.09; in assay [6], 0.01.
For `COC(=O)[C@H](Cc1ccc(Br)cc1)NC(=O)CCCCCCC(=O)NO`, the IC50 came out at 3.19 µM in assay [1]; 4.98 µM in assay [2]; 22.9 µM in assay [3]; 22 µM in assay [7]; 25 µM in assay [8]; 15 µM in assay [9]. The results for the IC50 in [10], in assay [11] and in assay [12] were 3 µM, more than 50 µM and more than 50 µM, respectively. Moreover, the Ratio IC50 was determined as 0.64 in assay [5] and 13.5 in assay [6].
Turning to `COC(=O)[C@H](Cc1ccc(-c2ccc3ccccc3c2)cc1)NC(=O)CCCCCCC(=O)NO`, the IC50 in [1] worked out at 0.63 µM; in assay [2], 0.91 µM; in [3], 2.98 µM; in assay [4], 1.17 µM; in assay [7], 1.9 µM. The Ratio IC50 in assay [5] was found to be 0.69; in [6], 2.55.
